Columns and labels:
[1] = Relative activity as reciprocal of the ratio of ED50 (retinoid) / ED50 (retinoic acid) when control was 3 x 10e-11; assay type: functional
Cricetinae gen. sp. [2] = assay: Reversal of keratinization process in hamster tracheal organ culture at concentration of 10e-9 M expressed as percent of active cultures out of 12 cultures; assay type: functional, Trachea
Cricetinae gen. sp. [3] = assay: Reversal of keratinization process in hamster tracheal organ culture at concentration of 10e-10 M expressed as percent of active cultures out of 13 cultures; assay type: functional, Trachea
Cricetinae gen. sp. [4] = assay: Reversal of keratinization process in hamster tracheal organ culture at concentration of 10e-11 M expressed as percent of active cultures out of 5 cultures; assay type: functional, Trachea
Cricetinae gen. sp. [5] = assay: Reversal of keratinization process in hamster tracheal organ culture at concentration of 10e-8 M expressed as percent of active cultures out of 7 cultures; assay type: functional, Trachea
[6] = molecular target: T1, Ornithine decarboxylase (Mus musculus) (UniProt P00860); assay: Percent inhibition of induction of ODC(ornithine decarboxylase) by TPA in mouse skin at a dose of 1.7 nmol
T1 sequence (whole entry): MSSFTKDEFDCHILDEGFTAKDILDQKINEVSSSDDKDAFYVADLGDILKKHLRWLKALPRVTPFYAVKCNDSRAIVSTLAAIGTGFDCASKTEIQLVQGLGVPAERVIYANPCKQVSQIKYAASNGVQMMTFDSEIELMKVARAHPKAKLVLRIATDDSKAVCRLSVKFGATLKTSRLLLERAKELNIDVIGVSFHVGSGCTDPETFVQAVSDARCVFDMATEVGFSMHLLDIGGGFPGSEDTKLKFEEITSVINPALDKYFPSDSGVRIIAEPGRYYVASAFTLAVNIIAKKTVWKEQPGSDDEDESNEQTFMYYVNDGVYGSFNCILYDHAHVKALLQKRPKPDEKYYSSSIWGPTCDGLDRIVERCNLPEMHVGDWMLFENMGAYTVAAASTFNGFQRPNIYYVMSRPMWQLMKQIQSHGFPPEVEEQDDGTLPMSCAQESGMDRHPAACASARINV
In short: (§1)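 ODC induction by the tumour-promoting phorbol ester TPA, measured in mouse dorsal epidermis. Retinoid was tested at 1.7 or 17 nmol dose levels. Activity is expressed as a percentage of that of retinoic acid at the same dose.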

[7] = molecular target: T1, Ornithine decarboxylase (Mus musculus); assay: Percent inhibition of induction of ODC(ornithine decarboxylase) by TPA in mouse skin at a dose of 17.0 nmol; in short: as §1
[8] = Relative activity as reciprocal of the ratio of ED50 (retinoid) / ED50 (retinoic acid) when control was 6 x 10e-12; assay type: functional
Cricetinae gen. sp. [9] = assay: Reversal of keratinization process in hamster tracheal organ culture at concentration of 10e-9 M expressed as percent of active cultures out of 7 cultures; assay type: functional, Trachea
Cricetinae gen. sp. [10] = assay: Reversal of keratinization process in hamster tracheal organ culture at concentration of 10e-10 M expressed as percent of active cultures out of 22 cultures; assay type: functional, Trachea
Cricetinae gen. sp. [11] = assay: Reversal of keratinization process in hamster tracheal organ culture at concentration of 10e-11 M expressed as percent of active cultures out of 22 cultures; assay type: functional, Trachea
Cricetinae gen. sp. [12] = assay: Reversal of keratinization process in hamster tracheal organ culture at concentration of 10e-12 M expressed as percent of active cultures out of 15 cultures; assay type: functional, Trachea
[13] = Relative activity as reciprocal of the ratio of ED50 (retinoid) / ED50 (retinoic acid) when control was 7 x 10e-12; assay type: functional

Structure (SMILES)	Ratio [1]	Active culture (Cricetinae gen. sp. [2]) [%]	Active culture (Cricetinae gen. sp. [3]) [%]	Active culture (Cricetinae gen. sp. [4]) [%]	Active culture (Cricetinae gen. sp. [5]) [%]	inhibition [6] [%]	inhibition [7] [%]	Ratio [8]	Active culture (Cricetinae gen. sp. [9]) [%]	Active culture (Cricetinae gen. sp. [10]) [%]	Active culture (Cricetinae gen. sp. [11]) [%]	Active culture (Cricetinae gen. sp. [12]) [%]	Ratio [13]
CC1=C(/C=C/C(C)=C/c2ccc(C(=O)O)cc2)C(C)(C)CCC1	1	–	–	–	–	–	–	–	–	–	–	–	–
CC1=C(/C=C/c2ccc3cc(C(=O)O)ccc3c2)C(C)(C)CCC1	–	92	46	20	100	30	48	0.4	–	–	–	–	–
CC1(C)CCC(C)(C)c2cc(-c3ccc4cc(C(=O)O)ccc4c3)ccc21	–	–	–	–	–	56	80	–	100	95	77	27	> 10

From ChEMBL document CHEMBL1122401, “Synthesis and pharmacological activity of 6-[(E)-2-(2,6,6-trimethyl-1-cyclohexen-1-yl)ethen-1-yl]- and 6-(1,2,3,4-tetrahydro-1,1,4,4-tetramethyl-6-naphthyl)-2-naphthalenecarboxylic acids” (1983)
